Activity calls are given as the source filed them. The calls are words filed in the database; no cut-off is given here.
Experiments:
Rattus norvegicus [1] = test: Inhibition of passive cutaneous anaphylaxis following 10 mg/kg p.o. administration; Inactive.; format: functional, organism-based; set-up: dose 10 mg/kg; details: at 10 mg/kg
In short: (§1)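 Rat passive cutaneous anaphylaxis model, with test agents given by the oral route.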

Rattus norvegicus [2] = test: Inhibition of passive cutaneous anaphylaxis following 3 mg/kg p.o. administration.; format: functional; details: route oral; in short: as §1
Rattus norvegicus [3] = test: Inhibition of passive cutaneous anaphylaxis following 10 mg/kg p.o. administration.; format: functional; details: route oral; in short: as §1
Rattus norvegicus [4] = test: Inhibition of passive cutaneous anaphylaxis following 30 mg/kg p.o. administration.; format: functional; details: route oral; in short: as §1
Rattus norvegicus [5] = test: Inhibition of passive cutaneous anaphylaxis following 1 mg/kg p.o. administration.; format: functional; details: route oral; in short: as §1
Rattus norvegicus [6] = test: Inhibition of passive cutaneous anaphylaxis following 3 mg/kg p.o. (5 min pretreatment) administration.; format: functional; details: route oral; in short: as §1

Row | SMILES | inhibition in vivo at 3 mg/kg (Rattus norvegicus [2]) [%] | inhibition in vivo at 10 mg/kg (Rattus norvegicus [3]) [%] | other results
1 | CCOC(=O)C(=O)Nc1cccc(/C=C/c2ccccc2)n1 |  |  | inhibition (Rattus norvegicus [1]): inactive
2 | O=C(Nc1nn[nH]n1)c1cccc(Br)n1 | 38 | 48 | 
3 | O=C(Nc1nn[nH]n1)c1cccc(Oc2ccccc2)n1 |  | 0 | 
4 | CCCCc1cccc(C(=O)Nc2nn[nH]n2)n1 |  | 18 | 
5 | CCCc1cccc(C(=O)Nc2nn[nH]n2)n1 |  | 38 | 
6 | COc1cccc(C(=O)Nc2nn[nH]n2)n1 | 36 | 58 | 
7 | Cc1cc([N+](=O)[O-])cc(C(=O)Nc2nn[nH]n2)n1 |  | 6 | 
8 | O=C(Nc1nn[nH]n1)c1cccc(CCc2ccccc2)n1 |  | 45 | 
9 | O=C(Nc1nn[nH]n1)c1ncccc1Cl |  | 22 | 
10 | COc1cc(C)nc(C(=O)Nc2nn[nH]n2)c1 |  | 20 | 
11 | O=C(Nc1nn[nH]n1)c1ccccn1 | 29 | 35 | inhibition in vivo at 30 mg/kg (Rattus norvegicus [4]): 100%; inhibition in vivo at 1 mg/kg (Rattus norvegicus [5]): 0%
12 | O=C(Nc1nn[nH]n1)c1cc(Cl)ccn1 | 72 | 100 | inhibition in vivo at 1 mg/kg (Rattus norvegicus [5]): 38%; inhibition in vivo at 3 mg/kg (Rattus norvegicus [6]): 71%
13 | Cc1ccnc(C(=O)Nc2nn[nH]n2)c1 | 42 |  | inhibition in vivo at 1 mg/kg (Rattus norvegicus [5]): 28%; inhibition in vivo at 3 mg/kg (Rattus norvegicus [6]): 51%
14 | Cc1ccc(C(=O)Nc2nn[nH]n2)nc1C |  | 42 | 
15 | O=C(Nc1nn[nH]n1)c1cc([N+](=O)[O-])ccn1 |  | 38 | 
16 | O=C(Nc1nn[nH]n1)c1cccc(/C=C/c2ccccc2)n1 | 73 |  | inhibition in vivo at 1 mg/kg (Rattus norvegicus [5]): 53%; inhibition in vivo at 3 mg/kg (Rattus norvegicus [6]): 75%
17 | O=C(Nc1nn[nH]n1)c1cccc(Cl)n1 | 18 | 13 | 
18 | Cc1ccc(C)c(C(=O)Nc2nn[nH]n2)n1 | 65 |  | inhibition in vivo at 1 mg/kg (Rattus norvegicus [5]): 37%; inhibition in vivo at 3 mg/kg (Rattus norvegicus [6]): 72%
19 | COc1cccnc1C(=O)Nc1nn[nH]n1 |  | 0 | 

Row | SMILES | inhibition in vivo at 3 mg/kg (Rattus norvegicus [2]) [%] | inhibition in vivo at 10 mg/kg (Rattus norvegicus [3]) [%] | other results
20 | CSc1ccc(C(=O)Nc2nn[nH]n2)nc1 |  | 29 | 
21 | CC(C)c1ccnc(C(=O)Nc2nn[nH]n2)c1 | 34 |  | inhibition in vivo at 1 mg/kg (Rattus norvegicus [5]): 36%
22 | O=C(O)c1cccc(/C=C/c2ccccc2)n1 |  |  | inhibition (Rattus norvegicus [1]): inactive
23 | CNc1ccc(-c2cc(C)cc(C(=O)Nc3nn[nH]n3)n2)cc1 | 89 |  | 
24 | Cc1cc(C)nc(C(=O)Nc2nn[nH]n2)c1 | 44 |  | inhibition in vivo at 3 mg/kg (Rattus norvegicus [6]): 37%
25 | O=C(Nc1nn[nH]n1)c1ccncc1 |  |  | inhibition in vivo at 30 mg/kg (Rattus norvegicus [4]): 57%
26 | CCCCOc1cccc(C(=O)Nc2nn[nH]n2)n1 | 18 | 8 | 
27 | O=C(Nc1nn[nH]n1)c1cc(Br)ccn1 | 34 | 100 | inhibition in vivo at 1 mg/kg (Rattus norvegicus [5]): 9%
28 | C(=C\c1cccc(-c2nn[nH]n2)n1)/c1ccccc1 |  |  | inhibition (Rattus norvegicus [1]): inactive
29 | O=C(O)C(=O)Nc1cccc(/C=C/c2ccccc2)n1 |  |  | inhibition (Rattus norvegicus [1]): inactive
30 | Cc1cc(Cl)cc(C(=O)Nc2nn[nH]n2)n1 |  | 100 | inhibition in vivo at 1 mg/kg (Rattus norvegicus [5]): 66%; inhibition in vivo at 3 mg/kg (Rattus norvegicus [6]): 85%
31 | CCc1ccnc(C(=O)Nc2nn[nH]n2)c1 | 29 |  | inhibition in vivo at 1 mg/kg (Rattus norvegicus [5]): 32%; inhibition in vivo at 3 mg/kg (Rattus norvegicus [6]): 54%
32 | Cc1ccc(C(=O)Nc2nn[nH]n2)nc1 |  | 42 | 
33 | Cc1cccnc1C(=O)Nc1nn[nH]n1 |  | 69 | 
34 | O=C(Nc1nn[nH]n1)c1cccnc1 | 4 | 3 | inhibition in vivo at 30 mg/kg (Rattus norvegicus [4]): 18%
35 | CCCCc1ccnc(C(=O)Nc2nn[nH]n2)c1 | 33 | 54 | 
36 | COc1ccnc(C(=O)Nc2nn[nH]n2)c1 |  | 88 | 
37 | Cc1cccc(C(=O)Nc2nn[nH]n2)n1 | 46 |  | inhibition in vivo at 1 mg/kg (Rattus norvegicus [5]): 40%; inhibition in vivo at 3 mg/kg (Rattus norvegicus [6]): 73%
